The results in this text go back to ChEMBL document CHEMBL1158519, “Syntheses and antibacterial activity studies of new oxazolidinones from nitroso Diels-Alder chemistry” (2010).

What all share (format): functional
Holding throughout (details): read-out: DIZ

The subject of one experiment is Staphylococcus aureus. Briefly: Antimicrobial activity against wild type Staphylococcus aureus SG 511 at 2 mM after overnight incubation by agar diffusion method. The gist of the method:
(§1)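 Agar diffusion: 9 mm wells cut in Standard I Nutrient Agar or Mueller Hinton II agar, each loaded with 50 µl of a 2.0 mM compound solution in 1:9 DMSO:MeOH. Ciprofloxacin was run as control at 5 µg/mL in H2O. Plates were incubated at 37 °C for 24 h, and the inhibition zone diameter was read in mm. Zones were flagged as partially clear, unclear with colonies, or faint.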

Another experiment has as its system Bacillus subtilis. Kind of experiment: Antimicrobial activity against Bacillus subtilis ATCC 6633 at 2 mM after overnight incubation by agar diffusion method. The method, boiled down: as §1
The subject of experiment [1] is Escherichia coli. Kind of experiment: Antimicrobial activity against Escherichia coli ATCC 25922 at 2 mM after overnight incubation by agar diffusion method. The method, boiled down:
as §1

Experiment [2] deals with Pseudomonas aeruginosa. Kind of experiment: Antimicrobial activity against Pseudomonas aeruginosa K799/61 mutant at 2 mM after overnight incubation by agar diffusion method. The gist of the method: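 Agar well diffusion: 50 µl of a 2.0 mM solution in 1:9 DMSO:MeOH placed in 9 mm wells cut in nutrient agar or Mueller Hinton II agar; plates incubated 37 °C for 24 h, then inhibition zone diameter measured in mm. Zones scored as clear, partially clear, unclear (many colonies inside) or faint. Ciprofloxacin positive control at 5 µg/mL in water.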

Experiment [3] deals with Escherichia coli. Briefly: Antimicrobial activity against Escherichia coli X580 at 2 mM after overnight incubation by agar diffusion method.
The subject of a further experiment is Micrococcus luteus. Briefly: Antimicrobial activity against Micrococcus luteus ATCC 10240 at 2 mM after overnight incubation by agar diffusion method. The method, boiled down:
as §1

The test system of experiment [4] is Pseudomonas aeruginosa. Kind of experiment: Antimicrobial activity against wild type Pseudomonas aeruginosa K799 at 2 mM after overnight incubation by agar diffusion method. The gist of the method:
as §1

The next experiment relates to Enterococcus faecalis. Kind of experiment: Antimicrobial activity against Enterococcus faecalis ATCC 49532 at 2 mM after overnight incubation by agar diffusion method. The gist of the method:
as §1

For the next experiment, the system named is Mycolicibacterium vaccae. Kind of experiment: Antimicrobial activity against Mycobacterium vaccae IMET 10670 at 2 mM after overnight incubation by agar diffusion method. The method, boiled down:
as §1

`CC(C)(C)OC(=O)N1CCN(c2ccc(N3C[C@H](COC(=O)NO)OC3=O)cc2F)CC1`: the zone of inhibition at 2000 µM in the experiment on Staphylococcus aureus was 17 mm; in the experiment with Bacillus subtilis it was 22 mm; in the experiment on Escherichia coli [1], 12 mm; with Pseudomonas aeruginosa [2] it was 0 mm; in the experiment on Escherichia coli [3], 0 mm; in the experiment on Micrococcus luteus it was 33 mm. Besides, the results for the zone of inhibition at 2000 µM with Pseudomonas aeruginosa [4] and in the experiment on Enterococcus faecalis were 0 mm and 20 mm, respectively.

`CC(=O)NC[C@H]1CN(c2ccc(N3CCOCC3)c(F)c2)C(=O)O1` [LINEZOLID]: the zone of inhibition at 2000 µM in the experiment with Staphylococcus aureus worked out at 27 mm; with Bacillus subtilis it was 31 mm; in the experiment on Escherichia coli [1] it was 0 mm; with Pseudomonas aeruginosa [2], 10 mm; with Escherichia coli [3], 0 mm; in the experiment on Micrococcus luteus, 38 mm. For the same compound, the figures for the zone of inhibition at 2000 µM in the experiment with Mycolicibacterium vaccae, in the experiment with Pseudomonas aeruginosa [4] and in the experiment with Enterococcus faecalis were 42 mm, 0 mm and 25 mm, respectively.
